Assay outcomes from PubChem BioAssay.
STEP block: STEP phosphatase inhibitors, primary screen, biochemical, fluorescence intensity, uHTS; AID 588621, 2011; inhibition, % at 20 µM; 360,000 compounds, 0.25% hits; recombinant STEP, OMFP fluorogenic substrate;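 active means inhibition at 20 µM, scaled per plate between control wells, above about 37%, limit read from the data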;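 further: 0% = DMSO with enzyme and substrate and 100% = substrate only without enzyme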
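Assay system: isolated STEP enzyme. Buffer or medium: pH 6.0 Bis-Tris with DTT and Tween 20. Also added: fluorogenic phosphatase substrate OMFP at 25 µM final. Dosing: 20 µM, 1% DMSO. Timing: 20 min reaction, room temperature, in the dark. Measured by: fluorescence intensity, excitation 480 nm, emission 540 nm. Evaluation: normalized % inhibition.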
DNMT1 inh: human DNMT1 methyltransferase inhibitors, primary screen, biochemical, molecular beacon, fluorescence, HinP1I cleavage, uHTS. 360,000 compounds, 0.83% hits. inhibition (reported as % activation of signal), % at 10 µM. DNA (cytosine-5)-methyltransferase 1 (Homo sapiens), P26358. AID 588458, 2011; in the data active means inhibition above about 50%
Scp1 inh: Scp-1 phosphatase inhibitors, primary screen, biochemical, colorimetric, uHTS; Carboxy-terminal domain RNA polymerase II polypeptide A small phosphatase 1 (Homo …; Recombinant Scp1, phosphopeptide, malachite green phosphate absorbance; inhibition, % at 20 µM; 340,000 compounds, 0.88% hits; AID 493091, 2011;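 active means inhibition above about 50% at 20 µM, limit read from the data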;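 further: plate controls were DMSO wells with enzyme for no effect and wells lacking enzyme for full effect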
Target sequence (Q9GZU7 76-261 limits assumed): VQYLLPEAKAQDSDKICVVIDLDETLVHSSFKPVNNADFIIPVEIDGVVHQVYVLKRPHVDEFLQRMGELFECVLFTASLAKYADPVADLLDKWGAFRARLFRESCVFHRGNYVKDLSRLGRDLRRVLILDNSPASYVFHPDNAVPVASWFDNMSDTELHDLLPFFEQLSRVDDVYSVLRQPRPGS
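Test system – truncated SCP-1 phosphatase (76-261aa) · Reagent – Phosphorylated 17-residue peptide substrate · Incubation – 45 min room-temperature reaction, 5 min colour, 30 min stabiliser · Detection – colorimetric phosphate reagent with accelerator and stabiliser, absorbance at 630 nm · Measure – % inhibition at 20 µM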
NadD block: inhibitors of S. aureus NadD, primary screen, biochemical, colorimetric, uHTS | purified NadD enzyme, colorimetric absorbance read-out | inhibition, % at 20 µM | Nicotinate-nucleotide adenylyltransferase NadD (Staphylococcus aureus N315) | 360,000 compounds, 0.78% hits; in the data active means inhibition above about 26%
LMPTP block: LMPTP phosphatase inhibitors, primary screen, biochemical, fluorescence intensity, uHTS; Low molecular weight phosphotyrosine protein phosphatase (Homo sapiens), P24666; recombinant LMPTP-A, OMFP fluorogenic substrate; inhibition, % at 20 µM; 360,000 compounds, 0.22% hits; AID 651560, 2012;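 active means compounds that cut the enzyme signal by at least half of the control window in the single-dose screen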;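 further: plate controls were DMSO wells with enzyme plus substrate for no effect and substrate without enzyme for full effect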
Target sequence (P24666 whole entry, looked up): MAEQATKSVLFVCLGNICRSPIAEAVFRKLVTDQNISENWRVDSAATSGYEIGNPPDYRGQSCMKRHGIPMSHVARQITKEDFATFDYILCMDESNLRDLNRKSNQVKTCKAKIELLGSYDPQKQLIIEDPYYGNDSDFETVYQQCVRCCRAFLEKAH
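Test system: LMPTP-A, protein tyrosine phosphatase of low molecular weight; Input: 0.625 nM enzyme; Incubation: 50 min dark incubation at room temperature; Signal: endpoint fluorescence intensity from OMFP dephosphorylation; Read-out basis: % inhibition versus control wells.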
SUMO1-SIM PPI: modulators of SUMO1 protein-protein interactions, primary screen, biochemical, uHTS | SUMO1 binding to a labelled peptide, TR-FRET, 1 h | Small ubiquitin-related modifier 1 (Homo sapiens), P63165 | inhibition, % at 20 µM | 360,000 compounds, 0.33% hits; in the data active means inhibition above about 37%
Target sequence (P63165 whole entry, looked up): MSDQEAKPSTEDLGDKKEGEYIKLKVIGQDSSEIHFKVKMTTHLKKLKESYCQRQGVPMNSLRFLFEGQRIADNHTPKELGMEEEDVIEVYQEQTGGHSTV
Scp-1 conf: Scp-1 phosphatase inhibitors, retest, confirmation, biochemical, colorimetric, single concentration; shares compounds with Scp1 inh; recombinant SCP-1 catalytic domain, phosphate release, malachite green absorbance; inhibition, % at 20 µM; 2,500 compounds, 61% hits; AID 540281, 2011;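 further: plate controls were DMSO with enzyme for no effect and buffer wells lacking enzyme for full effect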
Scp-1 MG ctr: colorimetric readout interference by compounds, confirmation, artefact control for Scp-1 inhibitor project, biochemical, single concentration; shares compounds with Scp1 inh; Colorimetric interference counterscreen, malachite green absorbance 630 nm; apparent inhibition (interference), % at 20 µM; 2,500 tested, under 10 active;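 further: compounds added after enzyme reaction finished so only phosphate colour detection is probed; plate controls were DMSO wells with completed Scp-1 reaction for no effect and substrate wells lacking enzyme for full effect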
Scp1 DSF: Scp-1 binding by thermal shift, confirmation, orthogonal assay for Scp-1 inhibitor project, biophysical, differential scanning fluorimetry. shares compounds with Scp1 inh. Recombinant SCP1, Sypro Orange thermal shift Tm. thermal shift relative to vanadate control, % at 40 µM. 1,500 compounds, 25% hits. AID 540329, 2011;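 active means substances whose mean melting-temperature shift, as a percentage of the reference inhibitor's shift, reaches about 5.3%, limit read from the data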;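 further: 0% = Tm of DMSO wells and 100% = Tm with sodium orthovanadate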
DNMT1 interf DR: spectral interference with molecular beacon fluorescence, dose response, artefact control for DNMT1 inhibitor project, biochemical, fluorescent molecular beacon; shares compounds with DNMT1 inh; 200 tested, under 10 active; spectral interference counter-screen; IC50, µM; call rule not given here
DNMT1 confirm: DNMT1 methyltransferase inhibitor retest, confirmation, biochemical, molecular beacon, fluorescence, single concentration | inhibition, % at 10 µM | 2,300 compounds, 8% hits | shares compounds with DNMT1 inh | DNMT1 molecular beacon HinP1I cleavage;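 active means average inhibition of at least 30% in the single-concentration confirmation test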
Beacon interf: beacon fluorescence artifact counter-screen. shares compounds with DNMT1 inh. DNMT1 molecular beacon spectral interference counterscreen, fluorescence 485/520. activation (fluorescence interference), % at 10 µM. 2,300 compounds, 1% hits;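 active means activation of at least 30% at 10 µM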;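 further: DNMT1 catalytic domain with a HinP1I cleavage step and a FAM/dabcyl DNA beacon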
Starred values were filed as active, the others as inactive; · = no result given. Most compounds without a hit are left out; they make up all but 2.4% or so of the library.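 How the source made its calls, unless noted: active means inhibition of at least 30% at 20 µM; inactive means the rest.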

SMILES	STEP block	DNMT1 inh	Scp1 inh	NadD block	LMPTP block	SUMO1-SIM PPI	Scp-1 conf	Scp-1 MG ctr	Scp1 DSF	DNMT1 confirm	Beacon interf	others
CCN(CC)C(=O)c1cccc(-c2csc(C(O)c3cccc(Cl)c3)n2)c1 (stereo unspecified)	1	-3	·	-6	2	-7	·	·	·	·	·
COc1ccc(NC(=O)/C(C#N)=C\c2ccc(Br)o2)cc1	17	79*	94*	7	38	22	58*	-17	3	3	1
COc1ccccc1Cc1c(-c2ccc(C)cc2)nc2ccc(Cl)cn12	0	4	·	10	0	0	·	·	·	·	·
COCCN1C(=O)C(=O)/C(=C(/O)c2cccc(OC)c2)C1c1ccco1 (stereo unspecified)	3	75*	57*	1	-1	1	56*	-3	3	7	4
Cc1cccc(C(=O)N[C@H](C(=O)OCc2cc(=O)n3c(n2)sc2ccccc23)C(C)C)c1	9	98*	72*	2	23	8	50*	-22	2	3	1
Cc1nc(SCC(=O)O)c(C#N)c2c1CCCC2	16	58*	96*	-2	2	26	70*	-13	4	2	3
O=C1COc2ccc(C(=O)COC(=O)/C=C/c3ccco3)cc2N1	8	57*	59*	-1	16	-13	57*	-10	-14	5	3
C=C(C)C(=O)Nc1cccc(C2=NOC3(C2)C[C@@H](C(N)=O)N(C(=O)C2(C)CC2)C3)c1 (stereo partly specified)	13	106*	75*	-7	0	91*	60*	-16	-5	103*	4	DNMT1 interf DR=>99
COc1ccc(-c2ccc(CN3C(C)C(=O)N(Cc4cn(CCC5OCCCO5)nn4)CCS3(=O)=O)cc2)cc1 (stereo unspecified)	0	3	·	4	1	7	·	·	·	·	·
O=C(CCc1n[nH]c(=O)[nH]c1=O)N/N=C/c1ccco1	38	51*	81*	7	40	31	56*	-7	-1	2	7
S=c1[nH]nc(-c2ccco2)n1-c1ccccc1Cl	-2	0	-14	-5	-3	1	·	·	·	·	·
NS(=O)(=O)c1ccc(CCNC(=O)CCS(=O)(=O)c2ccc(Br)cc2)cc1	6	87*	96*	-10	0	75*	66*	-16	-25	4	3
CCOc1ccccc1N1CCN(CC(=O)NC(C)c2ccccc2)CC1 (stereo unspecified)	0	1	-6	2	-1	2	·	·	·	·	·
O=[N+]([O-])c1cccc(/C=C/c2nc[nH]c2[N+](=O)[O-])c1	37	3	50	-3	26	-19	·	·	·	·	·
Brc1ccc(-c2nn3c(-c4ccco4)nnc3s2)o1	17	84*	52*	11	10	18	22	-16	·	3	4
CSCC[C@H](NS(=O)(=O)c1ccc(C(C)=O)cc1)c1nnc2ccccn12	55*	55*	61*	-2	3	0	64*	-4	-13	6	0
O=[N+]([O-])c1cccc(/C=N/Nc2nnc(-c3ccccc3)c(-c3ccccc3)n2)c1	0	13	-2	27	-1	-4	·	·	·	·	·
COC(=O)N/N=C\c1c(C)nn(-c2ccccc2)c1Cl	1	3	-8	2	-3	-1	·	·	·	·	·
Nc1ccc(S(=O)(=O)C(F)(F)F)cc1N	-2	1	-9	-2	0	-7	·	·	·	·	·
COc1ccc(CNC(=O)COC(=O)c2ccc(S(=O)(=O)NCc3ccco3)cc2)cc1	6	51*	55*	1	2	2	61*	-12	-1	0	1
O=C(CC1(O)C(=O)Nc2ccccc21)c1ccc(-n2cccc2)cc1 (stereo unspecified)	-1	-15	-5	4	1	-4	·	·	·	·	·
COc1cccc(CNC(=O)CN(C)S(=O)(=O)c2ccc3c(c2)n(C)c(=O)c(=O)n3C)c1	2	2	-7	-4	-1	5	-1	0	·	·	·
O=C(OCc1cc(=O)n2c(n1)sc1ccccc12)c1ccc(O)cc1	3	56*	64*	-1	2	9	53*	-21	-9	1	2
CC(C)C(=O)N1CCN(c2ccc([N+](=O)[O-])c(NC(C)c3ccccc3)c2)CC1 (stereo unspecified)	2	-7	-9	-1	2	-20	·	·	·	·	·
CCOC(=O)Cc1csc(SCC(=O)Nc2sc3c(c2C(N)=O)CCC3)n1	8	95*	83*	13	17	31	68*	-15	6.6*	11	-3
COc1ccc(N2CC(C(=O)N/N=C/c3ccccc3)CC2=O)cc1 (stereo unspecified)	-1	10	14	3	-1	-2	-23	-22	·	·	·
